Compound activity deposited in PubChem by The Scripps Research Institute Molecular Screening Center.
This is a sample that favours compounds with a hit; in the whole collection about 1.8% have one here.
NPY-Y1 antag – NPY-Y1 (human) receptor antagonism; P25929; HEK293-CNG Y1 cells, membrane potential fluorescence; NPY at EC95, then isoproterenol; inhibition, % at 3.6 µM; AID 1040; actives 1% (n = 200,000);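 active means inhibition above the campaign mean inhibition of all tested compounds plus 3 SD, cut at about 20% in these data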;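 further: 0% = DMSO wells given NPY plus isoproterenol and 100% = isoproterenol alone without NPY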
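Material: HEK293 Y1/CNG channel cell line; also added: NPY (25 nM), isoproterenol (1 µM), Ro 20-1724 (25 µM); doses: one concentration, 3.6 µM, in 0.4% DMSO; schedule: compound incubation 1 h at room temperature, readout 45 min post-stimulation; technique: membrane potential fluorescence; measure: fluorescence ratio normalized to % inhibition between controls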
NPY-Y1 PAM-ag – human NPY-Y1 potentiation or agonism, primary screen; P25929; activation, % at 3.6 µM; actives 0.37% (n = 220,000); AID 1304; NPY-Y1 expressing cells, potentiator/agonist activation; in the data active means activation above about 33%, passing the limit was not always enough;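 further: cells stimulated with NPY at EC10 then isoproterenol at EC100; 0% = low agonist plus stimulus and 100% = saturating agonist plus stimulus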
NPY Y2 blocker – NPY-Y2 (human) receptor antagonism; actives 0.99% (n = 140,000); inhibition, % at 2.7 µM; AID 793; NPY-Y2 expressing cells, antagonist mode; in the data active means inhibition above about 17%;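 further: 0% = vehicle with agonist challenge and 100% = reference antagonist with challenge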
Target sequence (P49146 whole entry, looked up): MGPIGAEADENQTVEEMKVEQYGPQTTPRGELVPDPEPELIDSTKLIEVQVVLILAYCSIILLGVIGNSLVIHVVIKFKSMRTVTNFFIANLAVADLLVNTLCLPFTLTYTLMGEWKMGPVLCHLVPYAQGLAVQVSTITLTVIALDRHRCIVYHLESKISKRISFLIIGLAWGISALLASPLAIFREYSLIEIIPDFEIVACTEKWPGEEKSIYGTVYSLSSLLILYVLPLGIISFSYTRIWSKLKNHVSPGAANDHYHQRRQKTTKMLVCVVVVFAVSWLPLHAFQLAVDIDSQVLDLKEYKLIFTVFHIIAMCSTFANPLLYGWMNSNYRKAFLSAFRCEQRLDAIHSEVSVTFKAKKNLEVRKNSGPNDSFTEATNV
NPY-Y2 PAM-ag – potentiators or agonists of human neuropeptide Y receptor Y2; P49146; cells expressing NPY-Y2, potentiator/agonist read-out; activation, % at 3.6 µM; actives 0.45% (n = 220,000); in the data active means activation above about 27%;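 further: cells stimulated with NPY near EC25 plus isoproterenol at EC100; 0% = vehicle plus submaximal agonist and 100% = vehicle plus saturating agonist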
NPY-Y2 confirm – human NPY-Y2 potentiation or agonism, confirmation | actives 20% (n = 450) | cell-based NPY-Y2 potentiator/agonist assay | AID 1539 | activation, % at 3.6 µM | shares compounds with NPY-Y2 PAM-ag; in the data active means activation above about 33%
NPY-Y1 potentiator – NPY-Y1 potentiation or agonism as NPY-Y2 counter-screen; shares compounds with NPY-Y2 PAM-ag; Y1 HEK293-CNG cells, membrane potential fluorescence; activation, % at 3.6 µM; actives 20% (n = 450); AID 1651; in the data active means activation above about 45%;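 further: cells stimulated with submaximal NPY then isoproterenol with phosphodiesterase inhibitor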
NPY-Y1 ag 2 – human NPY-Y1 agonism as NPY-Y2 potentiator counter-screen; shares compounds with NPY-Y2 PAM-ag; HEK293 Y1-CNGC, membrane potential fluorescence; activation, % at 3.6 µM; actives 37% (n = 450); AID 1702;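 active means activation above the mean of DMSO-only control wells plus 3 SD, cut at about 18% in these data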;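 further: cells stimulated with 1 µM isoproterenol plus the PDE inhibitor Ro 20-1724; 0% = isoproterenol with DMSO and no NPY and 100% = 40 nM NPY; Y1 agonists lower the membrane potential dye signal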
CNGC inh – counter-screen for NPY-Y2 potentiators: inhibitors of CNG channel activity; shares compounds with NPY-Y2 PAM-ag; HEK293-CNG parental, isoproterenol cAMP, membrane potential fluorescence; inhibition, % at 3.6 µM; actives 32% (n = 450); AID 1703;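 active means inhibition above the control-well mean plus 3 SD of those wells, cut at about 22% in these data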;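 further: 0% = DMSO with isoproterenol and 100% = DMSO without isoproterenol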
Y2 agonist ctr – counter-screen for NPY-Y2 potentiators: agonists of human NPY-Y2. shares compounds with NPY-Y2 PAM-ag. HEK293 Y2/CNGC cells, membrane potential fluorescence, agonist mode. activation, % at 3.6 µM. actives 56% (n = 450). AID 1710;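 active means activation above the mean of solvent-only control wells plus 3 SD, cut at about 10% in these data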;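 further: cells stimulated by isoproterenol with no NPY added so direct agonism is tested; 0% = DMSO with isoproterenol alone and 100% = NPY at EC100 plus isoproterenol; agonism lowers probe fluorescence through less cAMP and CNG channel opening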
Starred values were filed as active, the others as inactive; . = no result shown.

SMILES	NPY-Y1 antag	NPY-Y1 PAM-ag	NPY Y2 blocker	NPY-Y2 PAM-ag	NPY-Y2 confirm	NPY-Y1 potentiator	NPY-Y1 ag 2	CNGC inh	Y2 agonist ctr
NC(=NCCc1c[nH]c2ccccc12)NC(=O)c1ccc(Cl)cc1	-1	27	.	28*	26	30	39*	37*	42*
c1ccc2c(-c3nnc(SCc4cn5ccccc5n4)o3)c[nH]c2c1	11	-25	7	-30	.	.	.	.	.
Cc1ccc(C(=O)c2cc([N+](=O)[O-])ccc2N2CC(C)OC(C)C2)cc1 (stereo unspecified)	0	-10	4	6	.	.	.	.	.
Nc1nc(Nc2ccc(Cl)cc2)nc2ccccc12	-6	36	-1	51*	55*	65*	41*	50*	42*
Nc1c(-c2cccc(Cl)c2)cnn1-c1cccc(C(F)(F)F)c1	2	36	1	42*	61*	68*	61*	47*	74*
CN(C)CCCN(C(=O)/C=C/c1cccs1)c1nc2c(F)cccc2s1	15	21	.	36*	66*	73*	55*	63*	65*
Cc1sc(-c2ccccn2)nc1OC(=O)c1ccc(F)cc1F	-4	26	.	37*	7	11	14	-3	18*
Cc1ccccc1C(=O)NNC(=O)c1cccc([N+](=O)[O-])c1	1	13	.	-1	.	.	.	.	.
c1ccc(-c2nc(-c3cccs3)[nH]c2-c2ccccc2)cc1	-9	37	-2	41*	28	46*	27*	26*	28*
Cc1cc(SCC(=O)Nc2c(C)n(C)n(-c3ccccc3)c2=O)n2c(nc3ccccc32)c1C#N	-2	-1	1	3	.	.	.	.	.
Cn1c(N)c(C(=O)COC(=O)CCc2c[nH]c3ccccc23)c(=O)n(C)c1=O	18	-26	6	-27	.	.	.	.	.
CCCCNS(=O)(=O)c1ccc2c(c1)oc(=O)n2CC(=O)OCC	-3	17	-1	2	.	.	.	.	.
COCc1[nH]nc2c1C(c1cccc(OC)c1)C(C#N)=C(N)O2 (stereo unspecified)	6	-21	4	-9	.	.	.	.	.
O=C(c1ccccc1)c1ccccc1C(=O)N1CCCC1	1	-27	-1	2	.	.	.	.	.
CCn1c2c(c(=N)c3c1CCC3)CCC2	-2	4	2	18	.	.	.	.	.
COC(=O)/C(=C/c1cn(C(C)=O)c2ccccc12)[N+](=O)[O-]	.	35	.	61*	18	32	25*	20	18*
CCOc1nc(N=C(N)N)nc2c(C)cccc12	5	31	1	38*	1	2	2	8	8
S=C(Nc1cccnc1)Nc1ccccc1Br	3	-4	.	-6	.	.	.	.	.
O=C(Nc1cc(S(=O)(=O)N2CCCCC2)ccc1Cl)c1ccccc1NS(=O)(=O)c1ccc(F)cc1	6	-59	3	42*	30	5	0	14	19*
CCc1cccc(NC(=O)c2cc(S(=O)(=O)N(C)C)ccc2N2CCCC2)c1	4	-1	.	-3	.	.	.	.	.
CC(=O)c1ccc(OCC(O)CN2CCN(Cc3ccccc3)CC2)cc1 (stereo unspecified)	2	-16	4	9	.	.	.	.	.
C=CCN1C(=O)/C(=C/c2ccc(OC(C)=O)c(OCC)c2[N+](=O)[O-])SC1=S	4	10	.	36*	14	-5	5	2	12*
CC(C)NCC(O)COC1CCC(C(C)(C)C)CC1 (stereo unspecified)	6	-15	.	-3	.	.	.	.	.
CN1CCCc2cc(C=O)ccc21	1	1	2	-3	.	.	.	.	.
CCOC(=O)CSc1nnc(COc2cccc(C)c2)o1	5	10	.	-3	.	.	.	.	.
SMILES	NPY-Y1 antag	NPY-Y1 PAM-ag	NPY Y2 blocker	NPY-Y2 PAM-ag	NPY-Y2 confirm	NPY-Y1 potentiator	NPY-Y1 ag 2	CNGC inh	Y2 agonist ctr
CC(=O)NC1C(=O)N(Cc2ccccc2)c2ccc(Br)cc21 (stereo unspecified)	.	-5	.	-12	.	.	.	.	.
O=C(CCCn1cnc([N+](=O)[O-])n1)Nc1ccc(Cl)c(Cl)c1	-2	17	7	-11	.	.	.	.	.
CC(=O)N(Cc1ccc(F)cc1)C1=C(NCc2ccccc2)C(=O)c2ccccc2C1=O	3	-7	2	38*	16	10	1	13	10*
Oc1ccc(Nc2nc(N3CCCC3)c3ccccc3n2)cc1	2	-5	3	-7	.	.	.	.	.
CNC[C@H](O)c1ccc(O)c(O)c1	-3	61	1	60*	59*	48*	71*	58*	49*
O=Cc1cc(N=Nc2ccccc2Cl)ccc1O	-15	33	.	34*	42*	51*	25*	25*	39*
O=C(Nc1ccc(OCC(F)(F)C(F)F)c(C(F)(F)F)c1)c1ccccc1O	6	41	4	61*	3	-17	-17	-11	1
CC(=O)c1c(C)[nH]c(C(=O)N2CCc3ccccc32)c1C	-3	14	1	8	.	.	.	.	.
Cc1nn(C)c(C)c1CNC(=O)c1nn2c(c1Cl)NC(c1cccs1)CC2C(F)(F)F (stereo unspecified)	-7	1	16	29*	6	0	11	2	-3
Cc1ccc(NC(=O)c2cc(S(=O)(=O)Nc3ccc(C)cc3)cs2)cc1	-13	50	-4	43*	37*	47*	35*	42*	21*
O=C1C(NS(=O)(=O)c2cccs2)=C(N2CCOCC2)C(=O)c2ccccc21	.	3	.	-9	.	.	.	.	.
N#C/C(=N\Nc1cccc(C(F)(F)F)c1)C(=O)c1ccsc1	.	-23	.	51*	-13	-54	-28	-12	2
N#C/C(=C\Nc1ccccc1O)c1nc2ccccc2o1	2	15	0	31*	25	37	29*	34*	18*
Cc1nc2ccccn2c1-c1ccnc(SCc2ccc(Cl)cc2)n1	.	-52	.	49*	-43	-81	-54	-48	-36
CCOC(=O)c1c(N)n(-c2ccc(N)cc2)c2nc3ccccc3nc12	2	21	-1	13	.	.	.	.	.
O/N=C/c1ccnc(SCc2ccc(Cl)cc2)n1	.	17	.	-10	.	.	.	.	.
COc1ccc(/C=C/C(=O)c2c(O)ccc3c(C)cc(=O)oc23)cc1	1	33	7	64*	-18	-30	-32	-23	-14
COc1ccccc1NS(=O)(=O)c1cc(NC(=S)Nc2cc(C)cc(C)c2)ccc1Cl	0	-19	0	-2	.	.	.	.	.
